A short description of assay [1]: inhibitors of TNFa-induced NFkB p65 translocation, primary screen, imaging, HUVEC, MLSMR starter and 10KST1 sets (AID 438;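 active = inhibition above 20% together with a positive visual image hit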;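 also: compound added about 3h40 before a 20 min TNFalpha stimulation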;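 as to inhibition: signal is the nuclear over cytoplasmic p65 intensity ratio per well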). The conditions noted are these: HUVEC TNFa-induced p65 nuclear translocation; cell count: measured here: nuclei count (cytotoxicity indicator), at 2.08 µM; inhibition: at 2 µM, stronger effect = higher value, 0% TNFa-plus-vehicle, 100% no-TNFa wells.
Assay [2] is described as follows: inhibitors of mutant huntingtin aggregation, primary screen, imaging, exon1htt(103Q)mCFP cells, high-content imaging (AID 483;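 active = visual image review flags a hit and inhibition of aggregation exceeds 20%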;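 also: compound exposure lasted 3 days before fixation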;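 as to nuclei count: percent of the per-plate median nuclei count of sample wells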). Particulars: exon1htt(103Q)mCFP cell line, aggregate imaging, at 2 µM; inhibition of aggregation: stronger effect = higher value; nuclei count: measured here: cell count, toxicity.
The nature of assay [3]: inhibitors of E-selectin induction by TNFa, primary screen, imaging, HUVEC, immunofluorescence, MLSMR starter and 10KST1 sets (AID 487;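 active = visually confirmed hit in the image check and inhibition above 20%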;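 as to inhibition: signal is fraction of cell area covered by stained E-selectin grains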;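 as to nuclei count: 100% = median nuclei count of all wells on the same plate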). Particulars: HUVEC TNFalpha-induced E-selectin immunofluorescence imaging, at 2 µM; inhibition: stronger effect = higher value; nuclei count: measured here: cell number, toxicity.
Assay [4] addresses Voltage-gated potassium channel subunit beta-2 (Rattus norvegicus) (UniProt P62483). As to the kind of experiment: KvBeta enzyme negative modulators, primary screen, biochemical, NADPH fluorescence (AID 622;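 active = fluorescence slope higher than the sample average by over 3 SD, cut at about -0.22 in these data, passing the limit was not always enough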;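 also: slope of raw intensity against log time taken from 70 to 1610 s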). Particulars: recombinant KvBeta, 4-cyanobenzaldehyde reduction, at 10 µM, stronger effect = higher value.
Assay [5] shares this target. As to the kind of experiment: KvBeta positive modulators, primary screen, biochemical, NADPH fluorescence (AID 623;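 active = NADPH fluorescence slope more negative than the mean of all samples by about 3 SD, 99.7% confidence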;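 also: fluorescence intensity change per second fitted from 20 to 320 s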). The conditions noted are these: Recombinant KvBeta, NADPH fluorescence decrease slope, 10 min; at 10 µM; stronger effect = lower value.
In assay [6] the target is Muscarinic acetylcholine receptor M4 (Homo sapiens) (UniProt P08173). As to the kind of experiment: compounds altering M4/GIRK thallium flux, either direction, primary screen, M4 allosteric agonist project, cell-based, HEK293 M4/GIRK, BTC-AM (AID 625;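 active = fluorescence slope after compound addition differing from the mean of all tested samples at 99.7% confidence, mostly higher but some lower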;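 also: thallium influx through GIRK channels coupled to M4 in HEK293 cells with BTC-AM dye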). Particulars: at 10 µM, actives lie on both sides. An outline of the steps: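 Material: M4/GIRK1/GIRK2 stable HEK293 cell line. Medium: pH 7.3 thallium assay buffer. Dosing: single compound concentration, 10 µM final. Schedule: 1 h dye loading, 2 min kinetic read. Measured by: kinetic fluorescence with BTC-AM dye. Read-out: post-addition slope, 15–24 s, of baseline-normalized fluorescence. Benchmarks: carbachol and DMSO controls.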

Assay [7] in a line: inhibitors of Sendai virus-induced IRF3 signaling, primary screen, TLR/RLR signaling modifier project, cell-based, Sendai virus stimulus, luciferase, 10K MLSCN set (AID 602276;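 active = inhibition at or above 50% at 10 µM; inactive = inhibition below 50%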;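 also: firefly luciferase from ISG56 promoter only with Renilla not read in this screen; 0% = Sendai virus plus DMSO and 100% = medium plus DMSO without virus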). Particulars: HEK293 RL24 IRF3 luciferase reporter, at 10 µM, stronger effect = higher value. Background: In a reporter assay the amount or activity of a reporter protein is the signal.
A short description of assay [8]: inhibitors of poly I:C-induced TLR3 signaling, primary screen, cell-based, poly I:C stimulus, luciferase, 10K MLSCN set (AID 602277). The conditions noted are these: HEK293-TLR3 RL24 IRF3 luciferase reporter, at 10 µM, stronger effect = higher value.

The source made the active and inactive calls.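 The calls were made as follows, unless noted: active = inhibition of the reporter signal at or above 50%; inactive = inhibition below 50%.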

In general, inhibition refers to the relative decrease from the control value, in per cent.

Sequence of Voltage-gated potassium channel subunit beta-2 (Rattus norvegicus) (P62483 whole entry, looked up): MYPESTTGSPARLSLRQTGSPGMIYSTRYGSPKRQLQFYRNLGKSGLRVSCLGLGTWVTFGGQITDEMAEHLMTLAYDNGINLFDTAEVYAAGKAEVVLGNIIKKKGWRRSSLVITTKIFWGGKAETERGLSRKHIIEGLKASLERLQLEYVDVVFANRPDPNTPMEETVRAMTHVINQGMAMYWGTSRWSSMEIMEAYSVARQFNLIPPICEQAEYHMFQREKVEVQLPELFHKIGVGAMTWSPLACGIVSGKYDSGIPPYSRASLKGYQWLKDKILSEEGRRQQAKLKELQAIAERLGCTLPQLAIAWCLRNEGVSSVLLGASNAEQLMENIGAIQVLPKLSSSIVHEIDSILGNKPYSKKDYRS
Sequence of Muscarinic acetylcholine receptor M4 (Homo sapiens) (P08173 whole entry, looked up): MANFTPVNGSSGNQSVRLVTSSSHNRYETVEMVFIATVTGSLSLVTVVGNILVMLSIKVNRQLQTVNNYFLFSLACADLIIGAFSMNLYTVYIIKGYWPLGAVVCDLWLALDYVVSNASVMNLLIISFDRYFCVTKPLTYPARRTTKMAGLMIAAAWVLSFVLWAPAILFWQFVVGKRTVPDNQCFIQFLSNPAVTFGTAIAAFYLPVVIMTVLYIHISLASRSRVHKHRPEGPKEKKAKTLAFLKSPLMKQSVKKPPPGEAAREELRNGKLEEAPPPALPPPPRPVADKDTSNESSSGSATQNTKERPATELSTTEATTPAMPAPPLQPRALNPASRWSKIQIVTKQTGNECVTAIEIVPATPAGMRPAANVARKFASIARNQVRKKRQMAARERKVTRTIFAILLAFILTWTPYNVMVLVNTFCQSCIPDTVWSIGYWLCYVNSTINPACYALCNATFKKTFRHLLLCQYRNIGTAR

Regarding `CCCC1CCC(C(=O)Nn2c(C)nc3ccccc3c2=O)CC1` (centres undefined), the cell count in assay [1] came to 340. In addition, the inhibition in assay [1] is 0% (inactive); in assay [3] it was 11.4% (inactive); in assay [7], 15.6% (inactive); in assay [8], 18.5% (inactive). For the same molecule, in assay [2], the inhibition of aggregation is -13.5% (inactive). The values for the nuclei count in assay [2] and in assay [3] were 73.2% and 79%, respectively. Further, the figures for the fluorescence slope in assay [4] and in assay [6] were -0.472 (inactive) and 0.00445 (inactive), respectively. Moreover, in assay [5], the NADPH fluorescence slope was -2.4e-05 (inactive).

Regarding `COC(=O)c1ccccc1NC(=O)c1noc2c1CCC2`, the cell count in assay [1] amounted to 251. Moreover, the inhibition in assay [1] is 0.3% (inactive); in assay [3], -15.1% (inactive); in assay [7], 13.1% (inactive); in assay [8], 22.8% (inactive). Besides, the inhibition of aggregation in assay [2] is 6.7% (inactive). Moreover, the nuclei count was 100% in assay [2] and 120% in assay [3]. The figures for the fluorescence slope in assay [4] and in assay [6] were -0.597 (inactive) and 0.0051 (inactive), respectively. The NADPH fluorescence slope in assay [5] is -2.5e-05 (inactive).

As for `CCCOc1ccc([C@@H]2C3CN(C(=O)OCC)CC=C3C(C#N)=C(N)C2(C#N)C#N)cc1OC` (some centres undefined), the cell count in assay [1] amounted to 743. Moreover, the inhibition was -23.3% (inactive) in assay [1], -44.9% (inactive) in assay [3], 11% (inactive) in assay [7] and -2.37% (inactive) in assay [8]. In assay [2], the inhibition of aggregation was 14.7% (inactive). The nuclei count in assay [2] was found to be 102%; in assay [3] it was 112%. The figures for the fluorescence slope in assay [4] and in assay [6] were -0.237 (inactive) and 0.00528 (inactive), respectively. Further, the NADPH fluorescence slope in assay [5] is -2.5e-05 (inactive).

Turning to `O=C(Cn1ccc2ccccc2c1=O)NCCC(=O)N1CCN(C(=O)c2ccco2)CC1`, in assay [1], the cell count is 397. The inhibition in assay [1] was -14.1% (inactive); in assay [3], 9.4% (inactive); in assay [7], -0.7% (inactive); in assay [8] it was 6.13% (inactive). The inhibition of aggregation in assay [2] is 11.3% (inactive). Further, the figures for the nuclei count in assay [2] and in assay [3] were 98.1% and 97.8%, respectively. The fluorescence slope in assay [4] is -0.503 (inactive); in assay [6] it was 0.00733 (inactive). For the same molecule, in assay [5], the NADPH fluorescence slope was 0.000132 (inactive).

On to `COC(=O)C(C)C1Sc2ccccc2NC1=O` (centres undefined), for which the cell count in assay [1] was 306. In addition, the inhibition in assay [1] was 3.6% (inactive); in assay [3] it was -37.7% (inactive); in assay [7], 12.5% (inactive); in assay [8] it was -8.12% (inactive). The inhibition of aggregation in assay [2] was -4.9% (inactive). The nuclei count is 89.5% in assay [2] and 131% in assay [3]. For the same molecule, the fluorescence slope in assay [4] was -0.28 (inactive); in assay [6], 0.00684 (inactive). In addition, the NADPH fluorescence slope in assay [5] is -5.2e-05 (inactive).

Turning to `O=S(=O)(c1ccc2c(c1)nc1n2CCC1)N1CCOCC1`, in assay [1], the cell count stood at 519. Besides, the inhibition in assay [1] was -1.9% (inactive); in assay [3], -18.9% (inactive); in assay [7], -4.44% (inactive); in assay [8], 13.8% (inactive). Also, in assay [2], the inhibition of aggregation is -0.2% (inactive). The nuclei count in assay [2] was determined as 96.3%; in assay [3], 107%. Besides, the figures for the fluorescence slope in assay [4] and in assay [6] were -0.423 (inactive) and 0.00774 (inactive), respectively. Also, the NADPH fluorescence slope in assay [5] was 2.5e-05 (inactive).

`COc1cccc(OC)c1C(=O)N1CCN(S(=O)(=O)c2ccccc2)CC1`: the cell count in assay [1] was 437. Moreover, the inhibition is 1.4% (inactive) in assay [1], -13.1% (inactive) in assay [3], -2.45% (inactive) in assay [7] and 19.4% (inactive) in assay [8]. Moreover, the inhibition of aggregation in assay [2] was -1.7% (inactive). For the same molecule, the nuclei count worked out at 105% in assay [2] and 102% in assay [3]. Besides, the fluorescence slope was -0.531 (inactive) in assay [4] and 0.00446 (inactive) in assay [6]. For the same molecule, the NADPH fluorescence slope in assay [5] is -6.4e-05 (inactive).

As for `O=C(NCCc1ccccc1)c1cc(-c2ccco2)on1`, the cell count in assay [1] amounted to 384. Moreover, the inhibition in assay [1] was -8.7% (inactive); in assay [3], -29.5% (inactive); in assay [7], -44.9% (inactive); in assay [8], -169% (inactive). In addition, the inhibition of aggregation in assay [2] is 7.8% (inactive). For the same molecule, the nuclei count was 102% in assay [2] and 96.5% in assay [3]. For the same molecule, the fluorescence slope in assay [4] was -0.473 (inactive); in assay [6], 0.00445 (inactive). In addition, the NADPH fluorescence slope in assay [5] was -5.1e-05 (inactive).

For the molecule `Cc1ccc(C)n1-c1ccc(N2CCOCC2)cc1`, the cell count in assay [1] stood at 406. For the same molecule, the inhibition in assay [1] was 1% (inactive); in assay [3], -44.4% (inactive); in assay [7] it was 11.4% (inactive); in assay [8] it was 8.15% (inactive). Further, in assay [2], the inhibition of aggregation was 14.3% (inactive). The nuclei count is 99.8% in assay [2] and 111% in assay [3]. For the same molecule, the fluorescence slope in assay [4] was -0.345 (inactive); in assay [6], 0.00513 (inactive). Also, the NADPH fluorescence slope in assay [5] is -5.6e-05 (inactive).

As for `O=C(CCSc1nnc(-c2ccncc2)o1)Nc1ccccc1`, in assay [1], the cell count came out at 680. In addition, the inhibition in assay [1] is -3.9% (inactive); in assay [3], -26.7% (inactive); in assay [7] it was 1.76% (inactive); in assay [8], 12.2% (inactive). The inhibition of aggregation in assay [2] is 1% (inactive). In addition, the nuclei count in assay [2] was determined as 107%; in assay [3] it was 114%. Moreover, the fluorescence slope is -0.512 (inactive) in assay [4] and 0.0061 (inactive) in assay [6]. For the same molecule, in assay [5], the NADPH fluorescence slope was -6.6e-05 (inactive).

For the molecule `CCS(=O)(=O)c1ccc(S(=O)(=O)CC)s1`, in assay [1], the cell count came to 412. The inhibition was -5.5% (inactive) in assay [1], 10.5% (inactive) in assay [3], 6.99% (inactive) in assay [7] and 17.4% (inactive) in assay [8]. In assay [2], the inhibition of aggregation is 25.8% (inactive). In addition, the nuclei count in assay [2] was 61.1%; in assay [3], 82.3%. The fluorescence slope in assay [4] is -0.584 (inactive); in assay [6], 0.00846 (inactive). The NADPH fluorescence slope in assay [5] was -4.4e-05 (inactive).

As for `CC(C)(C)n1ncc2c(=O)n(CC(=O)c3ccccc3)cnc21`, the cell count in assay [1] came to 473. Besides, the inhibition in assay [1] is -1% (inactive); in assay [3], 22.9% (inactive); in assay [7] it was -21.3% (inactive); in assay [8] it was -59.6% (inactive). In addition, the inhibition of aggregation in assay [2] is -4.1% (inactive). Besides, the nuclei count worked out at 126% in assay [2] and 105% in assay [3]. Also, the results for the fluorescence slope in assay [4] and in assay [6] were -0.534 (inactive) and 0.00534 (inactive), respectively. Besides, the NADPH fluorescence slope in assay [5] is -2.2e-05 (inactive).

For the molecule `COc1ccc2c(C(F)(F)F)cc(=O)oc2c1C`, the cell count in assay [1] came to 701. In addition, the inhibition was -1.8% (inactive) in assay [1], -97% (inactive) in assay [3], 17% (inactive) in assay [7] and 11.3% (inactive) in assay [8]. For the same molecule, the inhibition of aggregation in assay [2] is 0.8% (inactive). The figures for the nuclei count in assay [2] and in assay [3] were 99.9% and 111%, respectively. Also, the values for the fluorescence slope in assay [4] and in assay [6] were -0.428 (inactive) and 0.00456 (inactive), respectively. The NADPH fluorescence slope in assay [5] was 1.9e-05 (inactive).

Take `CCN(Cc1cc2cc(OC)ccc2[nH]c1=O)C(=O)Cc1ccc(OC)cc1`: the cell count in assay [1] was determined as 369. The inhibition in assay [1] is 1.8% (inactive); in assay [3] it was -57.8% (inactive); in assay [7], 11.4% (inactive); in assay [8] it was 5.34% (inactive). The inhibition of aggregation in assay [2] was -11.9% (inactive). Moreover, the nuclei count in assay [2] was 114%; in assay [3], 124%. For the same molecule, the figures for the fluorescence slope in assay [4] and in assay [6] were -0.549 (inactive) and 0.00319 (inactive), respectively. Also, the NADPH fluorescence slope in assay [5] is -9.8e-05 (inactive).

The values above are taken from PubChem BioAssay.
